Shown are actives, neighbours in structure and some others; about 3.8% of the full set was active somewhere.
MPTP block: blocks calcium-induced mitochondrial swelling. isolated mouse mitochondria, Ca2+ swelling absorbance, 30 min. inhibition, % at 10 µM. AID 602449. hit rate 1.4% among 360,000;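 active = inhibition of 50% or more, scaled per plate between neutral and stimulator controls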
rCAG RNA binder: molecules binding r(CAG) RNA repeats; r(CAG) RNA repeat, TO-PRO-1 dye displacement fluorescence; inhibition, % at 3 µM; hit rate 1.3% among 370,000;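 active = inhibition above the plate cutoff, the mean of all test compounds on that plate plus 3 SD, cut at about 35% in these data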;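 note: higher means more dye released from RNA so lower well fluorescence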
Exocytosis inh: blocks lytic granule exocytosis | TALL-104 LAMP-1 surface exposure, flow cytometry; cells stimulated with thapsigargin and PMA | inhibition, % at 10 µM | hit rate 0.66% among 360,000 | AID 651702;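 active = inhibition above about 55%, limit read from the data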
T cell modulator: modulates CD8 T cell binding to vesicles. 2C CD8+ T cell-vesicle binding, flow cytometry; active compounds read low. response (vesicle binding), % at 7 µM. hit rate 0.068% among 330,000. AID 2052;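 active = response, share of CD8 T cells binding vesicles, and their 90th percentile fluorescence all below set limits, cut at about 80% in these data, passing the limit was not always enough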;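 note: values below 100% mean blocked vesicle binding to the CD8+ T cells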
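Material: 2C TCR transgenic mouse naive CD8+ T cells, MACS-purified. Also added: QL9-charged Drosophila Ld/ICAM-1/B7-1 vesicles. Timing: binding 1.5 h at 37 °C. Measured by: high-throughput flow cytometry with anti-B7-1 and anti-CD8 staining. Read-out: percent CD8+ FL2 mean versus row control. Controls: Unloaded micro-vesicles (low), QL9 vesicles with 0.7% DMSO (high).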
B2AR ag: activates human beta-2 adrenergic receptor causing internalization | P07550 | response, % (concentration not given with the values) | hit rate 0.43% among 340,000 | Am2.2-beta2AR cells, FAP receptor internalization, flow cytometry;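 active = response above a set limit, near 3 SD of response in nonfluorescent compounds, cut at about 42% in these data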
Target sequence (P07550 whole entry, looked up): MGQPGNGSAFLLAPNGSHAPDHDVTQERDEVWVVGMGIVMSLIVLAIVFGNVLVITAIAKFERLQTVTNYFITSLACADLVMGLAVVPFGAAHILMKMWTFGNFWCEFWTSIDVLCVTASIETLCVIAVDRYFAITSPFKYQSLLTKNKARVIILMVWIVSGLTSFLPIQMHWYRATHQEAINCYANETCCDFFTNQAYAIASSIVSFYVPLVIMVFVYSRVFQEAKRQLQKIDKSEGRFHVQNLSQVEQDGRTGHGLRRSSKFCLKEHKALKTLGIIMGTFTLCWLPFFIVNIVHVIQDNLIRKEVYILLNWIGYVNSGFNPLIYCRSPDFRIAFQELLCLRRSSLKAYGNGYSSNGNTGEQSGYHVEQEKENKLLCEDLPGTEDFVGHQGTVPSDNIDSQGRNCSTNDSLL
V-ATPase pHluor: alters yeast V-ATPase proton transport; S. cerevisiae, pHLuorin cytosolic pH fluorescence; response, % at 10 µM; hit rate 0.37% among 350,000; in the data active = response mostly above about 7.3%, no sharp cut-off; inactive = mostly below about 5.4%; note: actives read high
Beta2AR ag CP1: human beta-2 adrenergic receptor agonism, cherry pick | Am2.2-beta2AR cells, FAP surface receptor, flow cytometry; active compounds read low | AID 540358 | shares compounds with B2AR ag | hit rate 25% among 1,100 | percent response (surface receptor), % at 10 µM;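 active = surface receptor percent response at or below 58%, roughly 3 SD from nonfluorescent compounds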
FAP fluor counter: fluorescence artifact in beta-2AR agonist FAP counterscreen. Am2.2 cells, FAP fluorogen flow cytometry; active compounds read low. calls only at 10 µM. 1,100 tested, under 10 active. AID 588765. shares compounds with B2AR ag;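 active = percent response below a set limit in fluorescence channel 1 and below 50% in channel 8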
Numbers stand for hits; 0 = inactive; - = no result shown.

SMILES	MPTP block	rCAG RNA binder	Exocytosis inh	T cell modulator	B2AR ag	V-ATPase pHluor	Beta2AR ag CP1	FAP fluor counter
CCC(NC(=O)c1cc(COc2ccc(C)nc2)on1)c1ccc(C)cc1 (stereo not drawn)	0	0	0	0	0	0	0	0
O=C(NC1CCCCN(Cc2cccc(C(F)(F)F)c2)C1=O)c1cccc(C(F)(F)F)c1 (stereo not drawn)	-	0	-	-	-	-	-	-
CCOC(=O)N/N=C/c1cn(CCCOc2ccccc2)c2ccccc12	0	0	0	0	0	0	-	-
OC(CNCc1cccc(Br)c1)c1ccccc1 (stereo not drawn)	0	0	0	0	0	0	0	0
CCOC(=O)c1ccc(NC(=O)Cn2nnc(-c3ccccc3C)n2)cc1	0	0	0	0	0	0	0	0
CCCOc1ccc(-c2nnn(CC(=O)Nc3cccc(C(=O)OC)c3)n2)cc1	0	0	0	0	0	0	0	0
NS(=O)(=O)c1ccc(N/N=C/c2ccc(C(=O)O)cc2)c([N+](=O)[O-])c1	0	0	0	0	0	0	-	-
Cc1ccc(O)c(NC(=O)c2cccc(NC(=O)c3ccco3)c2)c1	0	0	0	0	84.8	0	18.5	0
COc1ccc(NC(=O)Cn2nnc(-c3ccc(CN4CCOCC4)cc3)n2)c(OC)c1	0	0	0	0	0	0	0	0
Cc1ccc(OCCn2c(=S)[nH]c3ccccc32)c(C(C)C)c1	0	0	0	0	69.0	0	0	0
O=C(NCCCN1CCN(CCCNC(=O)c2ccc3c(c2)OCO3)CC1)c1ccc2c(c1)OCO2	0	0	0	0	0	0	0	0
C/C(Cl)=C\Cn1c(O)c(N=NC(N)=S)c2cc(Br)ccc21	0	0	0	0	0	0	-	-
COCCn1c(SCc2nnc(-c3ccccc3)o2)nc2sc3c(c2c1=O)CCC3	0	0	0	-	121	0	0	0
C[C@@H]1ON(C)[C@H]2C[C@H]3c4cc(-c5ccc(F)cc5)ccc4CCN3C[C@@H]12	-	0	-	-	-	-	-	-
COc1ccc(C(=O)Nc2cc(C(=O)c3ccccc3)c(C)oc2=O)cc1	0	0	0	0	0	0	-	-
O=C(Nc1ccc2nc(SCc3ccc(Cl)cc3)sc2c1)c1ccccc1C(=O)N1CCOCC1	0	0	0	0	107	0	17	0
CCc1nnc(NC(=O)CSc2nc3[nH]c(=O)cc(O)c3s2)s1	0	0	0	0	0	0	-	-
COc1cc(C(=O)Nc2nccs2)ccc1OCc1c(C)noc1C	0	0	0	0	0	0	-	-
N#CCC[C@H]1CC[C@]2(CCCN(C(=O)c3ccccc3)C2)O1	-	0	-	-	-	-	-	-
CC(COc1ccc(Cl)cc1)CN1CCC(C(O)(c2ccccc2)c2ccccc2)CC1 (stereo not drawn)	-	0	-	-	-	-	-	-
Cc1ccc(-n2c(SCc3nc4ccccc4[nH]3)nnc2-c2ccccn2)cc1	-	0	-	-	-	-	-	-
COc1cccc(NC(=O)C(c2ccccc2)N2CCCCC2)c1 (stereo not drawn)	0	0	0	0	0	0	0	0
CNc1nc(-c2c(C)[nH]c3ccc(OC)cc23)cs1	0	0	0	0	60	0	0	0
CC(C)Oc1ccc(C(CCNCc2ccc(O)cc2)c2ccccc2)cc1 (stereo not drawn)	0	0	0	0	0	0	0	0
O=C(Nc1ccc2oc(-c3ccncc3)nc2c1)c1ccc2c(c1)OCCO2	0	0	0	0	73	0	0	0
SMILES	MPTP block	rCAG RNA binder	Exocytosis inh	T cell modulator	B2AR ag	V-ATPase pHluor	Beta2AR ag CP1	FAP fluor counter
CN(c1ccc(NC(=O)Cc2cn(C)c3ccccc23)cc1)c1ccccn1	-	0	-	-	-	-	-	-
COc1ccc(CCNCC(O)Cn2c3ccccc3c3ccccc32)cc1OC (stereo not drawn)	0	0	0	0	47.6	0	53.0	0
COC(=O)c1ccccc1NC(=O)Cn1nnc(-c2ccc(OC)cc2)n1	0	0	0	0	0	0	0	0
O=C(Nc1ccc(N2CCN(C(=O)c3ccccc3)CC2)cc1)c1ccc(Br)o1	0	0	0	0	0	0	0	0
Nn1c(SCc2cn3ccccc3n2)nnc1-c1ccncc1	0	0	0	0	45.3	0	0	0
CC(=O)N1c2ccccc2C(C)(c2ccccc2)CC1(C)C (stereo not drawn)	0	-	0	0	54.3	0	44.6	0
COc1ccc(CC(=O)Nn2c(-c3ccccc3)nc3ccccc3c2=O)cc1	0	0	0	0	0	0	-	-
CCC(C)Sc1cccc(-c2nc3cnccn3c2NC2CCCCC2)c1 (stereo not drawn)	0	0	0	0	0	0	-	-
CCn1c2ccccc2c2cc(NC(=O)COC(=O)c3cc(F)ccc3C)ccc21	-	0	-	-	-	-	-	-
O=S(=O)(Nc1cccc2cccnc12)c1ccccc1	0	0	0	0	46	0	0	0
CN(C(=O)c1ccc(NC(=O)Cc2cccc(NC(=O)C3CCN(C(=O)C4CCC4)CC3)c2)cc1)C1CCCC1	0	0	0	0	0	0	0	0
CCCOc1ccc(C(=O)Nc2ccc(NC(=O)c3cccs3)cc2)cc1	0	0	0	0	0	0	-	-
CN(CCCOC(=O)c1cc2ccccc2o1)C1CN(Cc2cn(Cc3ccccc3Cl)nn2)S(=O)(=O)C1 (stereo not drawn)	-	0	-	-	-	-	-	-
OCCCN1CCC2(CCC(c3ccccc3)CC2)C1 (stereo not drawn)	-	0	-	-	-	-	-	-
CCCCn1c(N)c(N(CC(C)C)C(=O)CN2C(=O)c3ccccc3C2=O)c(=O)[nH]c1=O	0	0	0	0	0	0	-	-
CN(CCCS(=O)(=O)[O-])c1ccc(/C=C/c2ccc3ccccc3[n+]2C)cc1	0	0	0	0	0	0	-	-
CCCCNC[C@@]12CO[C@H](c3ccc(Cl)cc3)N1[C@@H](c1ccc(Cl)cc1)SC2	-	0	-	-	-	-	-	-
Cc1cc(NC(=O)Nc2cccc([N+](=O)[O-])c2)no1	0	0	0	0	0	0	-	-
COC(=O)CNC(c1ccccc1)c1cc(C)ccc1NS(=O)(=O)c1ccc(C)cc1 (stereo not drawn)	0	0	0	0	0	0	-	-
CC(C)NC(=O)C1CCN(c2cncnc2)CC1	-	0	-	-	-	-	-	-
CCCCNC(=O)Cn1c(=O)oc2cc(S(=O)(=O)N3CC(C)CC(C)C3)ccc21 (stereo not drawn)	0	0	0	0	0	0	-	-
C=CCc1cc(Cl)ccc1OCCCNC(C)C	0	0	0	0	62	0	0	0
CN(C)c1ccc(C=c2c3ccccc3n3c2c2ccccc2[n+]3C)cc1	0	0	0	-	49.8	0	0	0
C/C=C(/C(=C/C)c1ccc(O)cc1)c1ccc(O)cc1	0	0	0	0	0	0	0	0
CC(C)(C)N(Cc1cn(Cc2ccccc2)nn1)S(=O)(=O)c1ccc(F)cc1Br	-	0	-	-	-	-	-	-
Cn1nnnc1Sc1ncnc2scc(-c3ccc(Cl)cc3)c12	0	0	0	0	85.5	0	6.3	0
COc1ccc(C(=O)NCCn2ccc3ccccc32)cc1OC	0	0	0	0	45.1	0	0	0

Source: PubChem
